Measurements from ChEMBL document CHEMBL1128676, “Phosphonates and phosphinates: novel leaving groups for benzisothiazolone inhibitors of human leukocyte elastase” (J Med Chem, 1995).

Tests used:
[1] = molecular target: T1, Neutrophil elastase (Homo sapiens) (UniProt P08246); test: Inhibitory activity against Human leukocyte elastase as kinetic constant for inhibition (inactivation)
T1 sequence (whole entry): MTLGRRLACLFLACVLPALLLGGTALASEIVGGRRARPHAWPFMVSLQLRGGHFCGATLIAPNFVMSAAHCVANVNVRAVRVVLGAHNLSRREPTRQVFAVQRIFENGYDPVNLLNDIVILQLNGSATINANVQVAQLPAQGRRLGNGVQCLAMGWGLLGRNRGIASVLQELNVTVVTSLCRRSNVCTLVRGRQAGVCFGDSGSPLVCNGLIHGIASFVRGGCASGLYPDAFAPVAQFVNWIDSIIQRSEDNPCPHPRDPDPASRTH
How it was run: (§1)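 Human leukocyte elastase inhibition measured in vitro at pH 7.8. Kinetic constants reported as k_inact (M⁻¹ s⁻¹), k_react (s⁻¹) and K_i* (nM).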

Neutrophil elastase [2] = molecular target: T2, Neutrophil elastase (Homo sapiens, UniProt P08246); test: In vitro inhibitory activity against Human leukocyte elastase; how it was run: as §1
T2 sequence (P08246 whole entry): T1 sequence (whole entry)

Cricetinae gen. sp. [3] = test: In vivo inhibitory activity of 10 mg/kg compound administered intravenously against Human leukocyte elastase induced hemorrhage in hamster; type: functional, Cricetulus griseus; settings: route intravenous
How it was run: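 Hamster elastase-induced pulmonary hemorrhage model: 10 mg/kg given intravenously 1 min before intratracheal human leukocyte elastase (25 μg). Result expressed as % inhibition of HLE activity, mean ± error.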

[4] = molecular target: T1, Neutrophil elastase (Homo sapiens); test: Inhibitory activity against Human leukocyte elastase was determined in vitro and expressed as kinetic constant for inhibition (reactivity); how it was run: as §1
Cricetinae gen. sp. [5] = test: In vivo inhibitory activity of 10 mg/kg compound administered subcutaneously against Human leukocyte elastase induced hemorrhage in hamster; type: functional, Cricetulus griseus; settings: sc, route subcutaneous
How it was run: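 Hamsters dosed subcutaneously at 10 mg/kg, 1 min before intratracheal instillation of human leukocyte elastase (25 μg), to induce pulmonary hemorrhage. Readout is % inhibition of in vivo HLE activity, mean ± error.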

Neutrophil elastase [6] = molecular target: T2, Neutrophil elastase; test: Inhibitory activity against Human leukocyte elastase was determined; how it was run: as §1
[7] = Acid dissociation constant was determined; type: ADME
[8] = molecular target: T1, Neutrophil elastase (Homo sapiens)

| SMILES | K inact [1] | Ki (Neutrophil elastase [2]) | Kreact [4] | Ki (Neutrophil elastase [6]) | pKa [7] | K inact [8] | inhibition in vivo at 10 mg/kg (Cricetinae gen. sp. [3]) | inhibition in vivo at 10 mg/kg (Cricetinae gen. sp. [5]) |
| --- | --- | --- | --- | --- | --- | --- | --- | --- |
| O=C1c2ccccc2S(=O)(=O)N1COP(=O)(Oc1ccccc1)Oc1ccccc1 | 11000 M⁻¹ s⁻¹ |  |  | 6.5 nM | 1.91 |  |  |  |
| CCOP(=O)(OCC)OCN1C(=O)c2c(C(C)C)cc(OC)cc2S1(=O)=O | 343000 M⁻¹ s⁻¹ |  | 1.2e-05 s⁻¹ |  |  |  | 92% |  |
| CCOP(=O)(OCC)OCN1C(=O)c2c(C(C)C)cc(O)cc2S1(=O)=O | 3300 M⁻¹ s⁻¹ | 4.5 nM | 1.4e-05 s⁻¹ |  |  |  |  |  |
| O=C1c2ccccc2S(=O)(=O)N1COP(=O)(OCc1ccccc1)OCc1ccccc1 | 4100 M⁻¹ s⁻¹ |  |  | 20.5 nM | 2.26 |  |  |  |
| COP(=O)(OC)OCN1C(=O)c2ccccc2S1(=O)=O | 800 M⁻¹ s⁻¹ |  |  | 100 nM | 2.56 |  |  |  |

Continued, in another order:

| K inact [1] | Ki (Neutrophil elastase [2]) | Kreact [4] | Ki (Neutrophil elastase [6]) | pKa [7] | K inact [8] | SMILES | inhibition in vivo at 10 mg/kg (Cricetinae gen. sp. [3]) | inhibition in vivo at 10 mg/kg (Cricetinae gen. sp. [5]) |
| --- | --- | --- | --- | --- | --- | --- | --- | --- |
| 530000 M⁻¹ s⁻¹ | 0.1 nM | 5.3e-05 s⁻¹ |  |  |  | CCOP(=O)(OCC)OCN1C(=O)c2c(C(C)C)cccc2S1(=O)=O | 84% |  |
| 800000 M⁻¹ s⁻¹ | 0.07 nM | 5.6e-05 s⁻¹ |  |  |  | CCOP(=O)(OCC)OCN1C(=O)c2c(C(C)CC)cccc2S1(=O)=O (stereo not drawn) |  | 83% |
| 4800 M⁻¹ s⁻¹ |  |  | 17 nM | 2.59 |  | CCCCOP(=O)(OCCCC)OCN1C(=O)c2ccccc2S1(=O)=O |  |  |
| 1100 M⁻¹ s⁻¹ | 60 nM | 6.6e-05 s⁻¹ | 60 nM | 2.5 | 1100 M⁻¹ s⁻¹ | CCOP(=O)(OCC)OCN1C(=O)c2ccccc2S1(=O)=O |  | 56% |
| 1900 M⁻¹ s⁻¹ |  |  | 30 nM | 3.34 |  | O=C1c2ccccc2S(=O)(=O)N1COP(=O)(c1ccccc1)c1ccccc1 |  |  |
| 2300 M⁻¹ s⁻¹ |  |  | 24 nM |  |  | CCCCP(=O)(CCCC)OCN1C(=O)c2ccccc2S1(=O)=O |  |  |
